pIC50: −log10 of the molar value. The source made the active and inactive calls. The rule behind the calls is not given here.
How the values were obtained:
A549 = test: Antiproliferative activity against human A549 cells after 72 hrs by MTT assay; format: functional, cell-based; conditions: A549, 72 h
How it was run: (§1)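 Cells kept as monolayers in DMEM with 10% FBS, 5% CO2, 37 °C. Seeded at 3000-5000 cells/well, grown 24 h before dosing. Treated with 100.0, 10.0, 1.0, 0.1 and 0.01 μM of compound for 48 h. MTT (5 mg/ml in medium) added for 4 h, formazan pelleted, dissolved in DMSO, OD read at 490 nm. IC50 derived from inhibition ratios. Three separate experiments, each in triplicate.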

MCF7 = test: Antiproliferative activity against human MCF7 cells […] by MTT assay; format: functional, cell-based
[1] = Antiproliferative activity against human HCT116 cells […] by MTT assay; format: functional, cell-based; conditions: HCT-116
[2] = Antiproliferative activity against human U87MG cells after 72 hrs by MTT assay; format: functional, cell-based, U-87MG ATCC; conditions: U-87 MG; how it was run: as §1
HCT-116 = test: Inhibition of PI3K/Akt signalling in human HCT116 cells assessed as reduction in AKT Ser473 phosphorylation at 1 uM after 1 hr by Western blot method; format: cell-based
How it was run: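 HCT-116 cells seeded at 1×10^6/well in DMEM with 10% FBS and grown 16 h at 37 °C. Exposed to compound or DMSO for 1 h at 37 °C, then lysed in ice-cold buffer and clarified at 12000 rpm, 20 min, 4 °C. Protein measured by BCA and run on SDS-PAGE. Immunoblotted for AKT, p-Ser473 AKT and β-actin, with chemiluminescent detection and densitometry. Three independent experiments, each in duplicate.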

Mus musculus [3] = test: Toxicity in human HCT116 cells xenografted BALB/C mouse assessed as weight loss at 30 mg/kg, po dosed once daily for 14 days; format: organism-based, HCT-116; parameters: dose 30 mg/kg, route oral; conditions: in vivo, 336 h
How it was run: (§2)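 Male BALB/C nude mice (18-20 g) carried subcutaneous flank HCT-116 xenografts (3×10^6 cells), randomised at 100 mm³. Compound dosed orally in NMP/PEG300 (1:9) once daily for 14 days; controls got vehicle alone. Body weight recorded every 3-4 days until sacrifice on day 26.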

[4] = Antitumor activity against human HCT116 cells xenografted in BALB/C mouse assessed as reduction in tumor volume at 30 mg/kg, po dosed once daily for 14 days; format: functional; conditions: HCT-116, 336 h
How it was run: (§3)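 Male BALB/C nude mice (SPF, 18-20 g) received 3×10^6 HCT-116 cells subcutaneously in the flank. At 100 mm³ tumours, animals were randomised (8 controls, 5 per drug group). Compound given orally in NMP/PEG300 (1:9) once daily for 14 days; controls got vehicle. Tumour volume (length × width × width/2) recorded every 3-4 days. Sacrifice on day 26, inhibition ratios from tumour volume and weight. Mean ± standard error.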

[5] = Antitumor activity against human HCT116 cells xenografted in BALB/C mouse assessed as reduction in tumor volume at 10 mg/kg, po dosed once daily for 14 days; format: functional; conditions: HCT-116, 336 h; how it was run: as §3
Mus musculus [6] = test: Toxicity in human HCT116 cells xenografted BALB/C mouse assessed as weight loss at 10 to 30 mg/kg, po dosed once daily for 14 days; format: organism-based, HCT-116; parameters: dose 10-30 mg/kg, route oral; conditions: in vivo, 336 h; how it was run: as §2

Row | pIC50 (A549) | pIC50 (MCF7) | Compound | pIC50 [1] | pIC50 [2] | other results
1 | 4.52 | 4.48 | COc1c(NS(=O)(=O)c2ccc(F)cc2)cc(-c2ccc3nc(NC4CC4)sc3n2)cc1C(N)=O | 4.45 | 4.38 | –
2 | – | – | COc1c(NS(=O)(=O)c2ccc(F)cc2)cc(-c2ccn3nc(N)nc3c2)cc1C(N)=O | < 4.30 | – | –
3 | – | – | COc1c(NS(=O)(=O)c2ccc(F)cc2)cc(-c2ccc3nc(NC4CC4)sc3c2)cc1C(N)=O | < 4.30 | – | –
4 | 4.33 | – | COc1c(NS(=O)(=O)C2CC2)cc(-c2ccc3nc(NC(=O)C4CC4)sc3c2)cc1C(N)=O | 4.84 | 5.09 | –
5 | – | – | COc1c(NS(=O)(=O)C2CC2)cc(-c2ccc3nc(NC(C)=O)nn3c2)cc1C(N)=O | 4.44 | – | –
6 | 7.00 | 6.26 | Cn1c(=O)n(-c2ccc(C(C)(C)C#N)cc2)c2c3cc(-c4cnc5ccccc5c4)ccc3ncc21 [DACTOLISIB] | 6.49 | 5.63 | inhibition (HCT-116): Active; Activity (Mus musculus [3]): Toxic; inhibition in vivo at 30 mg/kg [4]: 24.2%
7 | – | – | COc1c(NS(=O)(=O)c2ccc(Cl)cc2)cc(-c2ccc3nc(NC(C)=O)nn3c2)cc1C(N)=O | 4.50 | – | –
8 | < 4.30 | < 4.30 | NC(=O)c1cc(-c2ccc3nc(NC(=O)C4CC4)sc3c2)cc(NS(=O)(=O)c2ccc(F)cc2)c1Cl | 4.94 | 4.75 | –
9 | 5.09 | 4.66 | COc1c(NS(=O)(=O)c2ccc(F)cc2)cc(-c2ccc3nc(NC(=O)C4CC4)sc3n2)cc1C(N)=O | 5.60 | 4.69 | –
10 | 5.77 | 6.30 | COc1c(NS(=O)(=O)c2ccc(F)cc2)cc(-c2ccc3nc(NC(C)=O)sc3c2)cc1C(N)=O | 5.71 | 5.32 | inhibition (HCT-116): Active; inhibition in vivo at 10 mg/kg [5]: 40.1%; Activity (Mus musculus [6]): Non-toxic; inhibition in vivo at 30 mg/kg [4]: 46.9%
11 | – | – | CC(=O)Nc1nc2ccc(-c3cc(NS(=O)(=O)c4ccc(F)cc4)c(Cl)c(C(N)=O)c3)cn2n1 | < 4.30 | – | –
12 | – | – | COc1c(NS(=O)(=O)c2ccc(F)cc2)cc(-c2ccn3nc(NC(=O)C4CC4)nc3c2)cc1C(N)=O | < 4.30 | – | –
13 | – | – | COc1c(NS(=O)(=O)c2ccc(F)cc2)cc(-c2ccc3nc(NC(C)=O)nn3c2)cc1C(N)=O | 4.60 | – | –
14 | – | – | COc1c(NS(=O)(=O)c2ccc(C)cc2)cc(-c2ccc3nc(NC(C)=O)nn3c2)cc1C(N)=O | 4.56 | – | –
15 | – | – | CCOC(=O)CNc1nc2ccc(-c3cc(NS(=O)(=O)c4ccc(F)cc4)c(OC)c(C(N)=O)c3)cc2s1 | < 4.30 | – | –
16 | – | – | NC(=O)c1cc(NS(=O)(=O)c2ccc(F)cc2)cc(-c2ccc3nc(NC(=O)C4CC4)sc3c2)c1 | < 4.30 | – | –
17 | 5.37 | 4.90 | COc1c(NS(=O)(=O)c2ccc(F)cc2)cc(-c2ccc3nc(NC(C)=O)sc3n2)cc1C(N)=O | 5.37 | 4.66 | –
18 | – | – | COc1c(NS(=O)(=O)c2ccc(F)cc2)cc(-c2ccc3nc(NC(=O)C4CC4)nn3c2)cc1C(N)=O | 4.36 | – | –
19 | 6.70 | 6.28 | CC(=O)Nc1nc2ccc(-c3cnc(Cl)c(NS(=O)(=O)c4ccc(F)cc4)c3)cc2s1 | 6.29 | 5.55 | –
20 | 5.20 | 5.80 | COc1c(NS(=O)(=O)c2ccc(F)cc2)cc(-c2ccc3nc(NC(=O)C4CC4)sc3c2)cc1C(N)=O | 5.70 | 5.54 | –
21 | – | – | COc1c(NS(=O)(=O)c2ccc(F)cc2)cc(-c2ccn3nc(NC(C)=O)nc3c2)cc1C(N)=O | 4.49 | – | –

Source: ChEMBL document CHEMBL3351800, “Combination of 2-methoxy-3-phenylsulfonylaminobenzamide and 2-aminobenzothiazole to discover novel anticancer agents” (Bioorg Med Chem, 2014)
